Calls of active or inactive are those of the source. No cut-off for these calls is given here.
Key:
[1] = molecular target: T1, Adrenergic receptor alpha-2 (Rattus norvegicus, UniProt P22086+P19328+P22909); assay: Ability to displace [3H]clonidine from alpha-2 adrenergic receptor in rat brain homogenates in vitro; type: tissue-based
T1 sequence (P22086 whole entry): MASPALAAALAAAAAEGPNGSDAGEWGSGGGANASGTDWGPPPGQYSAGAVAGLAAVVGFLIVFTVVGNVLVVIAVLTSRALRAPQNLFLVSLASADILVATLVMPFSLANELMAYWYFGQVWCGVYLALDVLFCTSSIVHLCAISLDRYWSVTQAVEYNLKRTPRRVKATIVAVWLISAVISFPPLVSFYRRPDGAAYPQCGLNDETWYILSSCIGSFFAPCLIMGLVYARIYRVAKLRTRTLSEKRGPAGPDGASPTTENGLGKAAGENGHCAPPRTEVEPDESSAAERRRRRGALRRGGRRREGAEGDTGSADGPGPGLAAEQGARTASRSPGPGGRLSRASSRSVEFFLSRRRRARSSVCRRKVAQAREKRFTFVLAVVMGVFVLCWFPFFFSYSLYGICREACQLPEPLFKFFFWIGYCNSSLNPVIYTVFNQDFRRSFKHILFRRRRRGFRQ
T1 sequence (P19328 whole entry): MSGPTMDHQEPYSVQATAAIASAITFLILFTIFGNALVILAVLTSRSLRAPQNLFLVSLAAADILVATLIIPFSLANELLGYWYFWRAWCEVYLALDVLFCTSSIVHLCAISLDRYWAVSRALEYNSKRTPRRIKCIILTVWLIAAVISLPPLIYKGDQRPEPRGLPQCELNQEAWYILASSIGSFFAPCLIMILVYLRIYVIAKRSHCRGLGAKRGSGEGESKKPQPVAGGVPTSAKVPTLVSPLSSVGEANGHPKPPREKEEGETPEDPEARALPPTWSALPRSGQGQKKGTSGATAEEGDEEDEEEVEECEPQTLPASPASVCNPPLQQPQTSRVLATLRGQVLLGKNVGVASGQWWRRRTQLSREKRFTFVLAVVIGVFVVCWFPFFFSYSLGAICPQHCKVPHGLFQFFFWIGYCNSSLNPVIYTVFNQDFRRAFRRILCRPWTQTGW
T1 sequence (P22909 whole entry): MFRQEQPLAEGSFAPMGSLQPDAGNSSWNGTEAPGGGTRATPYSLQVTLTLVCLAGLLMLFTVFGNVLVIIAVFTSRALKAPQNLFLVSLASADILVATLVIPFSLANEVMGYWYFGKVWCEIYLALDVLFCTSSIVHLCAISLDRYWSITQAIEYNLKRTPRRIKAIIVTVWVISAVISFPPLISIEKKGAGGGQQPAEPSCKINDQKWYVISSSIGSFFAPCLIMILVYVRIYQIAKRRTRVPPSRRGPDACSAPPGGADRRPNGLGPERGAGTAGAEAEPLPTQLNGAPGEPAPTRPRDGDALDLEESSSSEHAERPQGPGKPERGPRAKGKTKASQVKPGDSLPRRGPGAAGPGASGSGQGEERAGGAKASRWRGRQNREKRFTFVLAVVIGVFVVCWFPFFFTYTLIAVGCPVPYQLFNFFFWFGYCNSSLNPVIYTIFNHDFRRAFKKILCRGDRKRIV

[2] = molecular target: T1, Adrenergic receptor alpha-2; assay: In vitro antagonistic activity against alpha-2 adrenergic receptor in isolated electrically stimulated rat vas deferens (clonidine-induced decrease in twitch height); type: functional, tissue-based
Rattus norvegicus [3] = species: Rattus norvegicus; assay: Inhibition of [3H]5-HT uptake into rat brain synaptosomes in vitro;Values ranges from: 0.14-0.22; type: functional
Procedure, shortened: (§1)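 Male Sprague–Dawley rat (180–240 g) cortex (NE, 5-HT) or striatum (DA) crude P2 synaptosomes in 0.32 M sucrose. Preincubated 5 min at 25 °C with drug in Krebs–Ringer phosphate containing ascorbate, EDTA, nialamide; 0.1 μM final [3H]amine added for 5 min. Stopped by cold saline and GF/B filtration; nonspecific uptake at 4 °C. IC50 with 95% limits computed.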

Rattus norvegicus [4] = species: Rattus norvegicus; assay: Inhibition of [3H]norepinephrine uptake into rat brain synaptosomes in vitro;Values ranges from: 0.01-0.07; type: functional; procedure, shortened: as §1
Rattus norvegicus [5] = assay: Minimum effective dose required for inhibition of serotonin uptake was determined by PCA method in rat by peroral administration; type: functional; settings: po, read-out: MED
Procedure, shortened: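 Fasted male Sprague–Dawley rats (160–200 g) given test compound orally in water (10 mL/kg) 15 min before p-chloroamphetamine 3 mg/kg ip. Forebrain taken 3 h later, extracted in acidified butanol then heptane/0.1 N HCl. Serotonin in aqueous phase measured fluorometrically after o-phthalaldehyde condensation (excitation 360 nm). Minimum effective dose reported.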

Mus musculus [6] = assay: Effective dose required for inhibition of tetrabenazine-induced ptosis in mouse by peroral administration;Values ranges from: 1.8-9.3; type: functional; settings: po
Rattus norvegicus [7] = species: Rattus norvegicus; assay: Inhibition of [3H]dopamine uptake into rat brain synaptosomes in vitro;Values ranges from: 0.09-0.18; type: functional; procedure, shortened: as §1
[8] = molecular target: T2, Adrenergic receptor alpha-2 (Rattus norvegicus) (UniProt P22086+P19328+P22909); assay: In vitro antagonistic activity against alpha-2 adrenergic receptor in isolated electrically stimulated rat vas deferens (clonidine-induced decrease in twitch height) at 500 uM concentration.;IA is Inactive, no antagonism at 500 uM; type: functional
[9] = molecular target: T2, Adrenergic receptor alpha-2 (Rattus norvegicus); assay: In vitro antagonistic activity against alpha-2 adrenergic receptor in isolated electrically stimulated rat vas deferens (clonidine-induced decrease in twitch height) at 500 uM concentration. IA is Inactive, no antagonism at 500 uM; type: functional
Rattus norvegicus [10] = species: Rattus norvegicus; assay: Inhibition of [3H]norepinephrine uptake into rat brain synaptosomes in vitro;Values ranges from: 8.6-21; type: functional
Procedure, shortened: (§2)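 Male Sprague–Dawley rat cerebral cortex (180–240 g) homogenized in 0.32 M sucrose; crude P2 synaptosomes. Preincubated 5 min at 25 °C in modified Krebs–Ringer phosphate with ascorbic acid, EDTA and nialamide. Uptake run 5 min with 0.1 μM final [3H]-5-HT or [3H]NE, stopped by ice-cold saline and filtration. Nonspecific uptake taken at 4 °C. Scintillation counting; IC50 with 95% confidence limits.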

Rattus norvegicus [11] = species: Rattus norvegicus; assay: Inhibition of [3H]dopamine uptake into rat brain synaptosomes in vitro; type: functional
Procedure, shortened: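 Male Sprague–Dawley rat corpus striatum (180–240 g) homogenized in 0.32 M sucrose; P2 synaptosomes. Preincubated 5 min at 25 °C in modified Krebs–Ringer phosphate with ascorbic acid, EDTA and nialamide. Uptake run 5 min with 0.1 μM final [3H]dopamine, ended by cold saline and GF/B filtration. Nonspecific uptake measured at 4 °C. IC50 with 95% confidence limits.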

Rattus norvegicus [12] = species: Rattus norvegicus; assay: Inhibition of [3H]5-HT uptake into rat brain synaptosomes in vitro; type: functional; procedure, shortened: as §2
Mus musculus [13] = assay: Effective dose required for inhibition of tetrabenazine-induced ptosis in mouse by peroral administration; type: functional; settings: po
Procedure, shortened: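 Swiss Webster mice; test compound in 0.9% NaCl (10 mL/kg) given po 30 min before ip tetrabenazine methanesulfonate (50 mg/kg, in 0.9% NaCl with moderate heating). Ptosis scored subjectively 30 min after tetrabenazine on a 0–4 scale (0 = complete eye closure, 4 = no closure). ED50 with 95% confidence limits from quantal dose–response analysis.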

Mus musculus [14] = assay: Effective dose required to antagonise clonidine-induced antinociception(ACA) in mouse by peroral administration;Values ranges from: 0.5-3.8; type: functional; settings: po
[15] = molecular target: T2, Adrenergic receptor alpha-2 (Rattus norvegicus); assay: In vitro antagonistic activity against alpha-2 adrenergic receptor in isolated electrically stimulated rat vas deferens (clonidine-induced decrease in twitch height)at 500 uM concentration. IA is Inactive, no antagonism at 500 uM; type: functional
[16] = molecular target: T2, Adrenergic receptor alpha-2 (Rattus norvegicus); assay: In vitro antagonistic activity against alpha-2 adrenergic receptor in isolated electrically stimulated rat vas deferens (clonidine-induced decrease in twitch height) at 500 uM concentration;IA is Inactive, no antagonism at 500 uM; type: functional

SMILES	Ki [1] [nM]	pA2 [2]	other results
CC(C1=Cc2ccccc2CC1)C1=NCCN1.Cl (centres undefined)	32	7.43	–
C[C@@H]1c2ccccc2CC[C@@H]1CC1=NCCN1.Cl	135	7.22	–
CN(C)CCCN1c2ccccc2CCc2ccccc21 [IMIPRAMINE]	–	–	IC50 (Rattus norvegicus [3]): 180 nM; IC50 (Rattus norvegicus [4]): 30 nM; minimal effective dose (Rattus norvegicus [5]): 30 mg/kg; ED50 (Mus musculus [6]): 4.1 mg/kg; IC50 (Rattus norvegicus [7]): 130 nM
Cl.c1ccc2cc(CC3=NCCN3)ccc2c1	48	7.67	–
CC1=C(CC2=NCCN2)Cc2ccccc21.Cl	6.9	7.71	–
C[C@H]1c2ccccc2CC[C@@H]1CC1=NCCN1.Cl	401	–	–
CC1=C(CC2=NCCCN2)CCc2ccccc21.Cl	334	–	pA2 [8]: inactive
CC1=C(CC2=NCC(C)N2)CCc2ccccc21.Cl (centres undefined)	> 800	–	pA2 [9]: inactive
c1ccc2c(c1)OCC(C1=NCCN1)O2 (centres undefined) [IDAZOXAN]	–	–	IC50 (Rattus norvegicus [10]): 13000 nM; minimal effective dose (Rattus norvegicus [5]): > 30 mg/kg; IC50 (Rattus norvegicus [11]): > 30000 nM; IC50 (Rattus norvegicus [12]): > 30000 nM; ED50 (Mus musculus [13]): > 30 mg/kg; ED50 (Mus musculus [14]): 1.3 mg/kg
Cc1c(CC2=NCCN2)ccc2ccccc12.Cl	6.6	7.35	–
CC1=C(Cc2ncc[nH]2)CCc2ccccc21	88	6.92	–
CC1=C(CC2=NCCN2C)CCc2ccccc21.Cl	436	–	pA2 [15]: inactive
CCN1CCN=C1CC1=C(C)c2ccccc2CC1.Cl	548	–	pA2 [16]: inactive
C1=C(CC2=NCCN2)Cc2ccccc21.Cl	76	7.19	–

— ChEMBL document CHEMBL1123816, “Synthesis and antidepressant properties of novel 2-substituted 4,5-dihydro-1H-imidazole derivatives” (J Med Chem, 1987)
